Assay results as given in ChEMBL document CHEMBL5653608 (Br J Pharmacol, 2011).

Experiments:
[1] = Inhibition of EFS-induced contraction of human myometrium incubated for 60 mins; format: functional, tissue-based
Procedure, shortened: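 Human myometrial strips (donors aged 24–76) in a 15 mL Krebs bath at 37°C, under EFS at 15 V, 1.5 ms pulses, 10 s every 100 s, at a submaximal 15 Hz. Antagonist (10 or 100 nM) or vehicle was equilibrated for 60 min. Cumulative butaprost (0.1 nM–10 µM) or PGE2 (0.1 nM–3 µM) was given for at least five EFS responses per concentration. pKB was calculated from same-donor concentration ratios.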

[2] = Induction of relaxation in […] C57BL/6 mouse trachea at 0.1 to 30 uM incubated for 30 mins relative to control (reference value: 21.6 +/- 8.8%); format: functional; design: scale not given: the % may be the effect or the level left; conditions: dose 0.1-30 µM, 0.5 h
[3] = Induction of relaxation in nifedipine-induced carbachol pre-contracted rings of Beagle dog bronchioles incubated for 1 hr; format: functional, tissue-based, Canis lupus familiaris, Bronchiole
Procedure, shortened: (§1)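 Beagle bronchiole rings held at 1 g tension in Krebs at 37°C (with propranolol and phentolamine), primed with 80 mM KCl. Rings were precontracted with 1 µM carbachol, then antagonist (3–100 nM) or vehicle was equilibrated for 1 h. Cumulative PGE2 relaxation curves followed, with final 10 µM nifedipine defining maximal relaxation. KB by the Lew and Angus method.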

[4] = Induction of relaxation in nifedipine-induced carbachol pre-contracted rings of Beagle dog bronchioles incubated for 1 hr relative to control; format: functional, Canis lupus familiaris, Bronchiole; design: scale not given: the % may be the effect or the level left; procedure, shortened: as §1
[5] = Induction of relaxation in forskolin-induced carbachol pre-contracted C57BL/6 mouse trachea incubated for 30 mins; format: functional, tissue-based
Procedure, shortened: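 Male C57BL/6 tracheal rings at 0.35 g tension in Krebs (95% O2/5% CO2, 37°C). Rings were precontracted with 10 µM carbachol before cumulative half-log PGE2 (0.1 nM–30 µM). Curves were repeated in the same ring after 30 min with 3 nM antagonist or DMSO, and 10 µM forskolin set maximal relaxation. pKB = log(CR−1) − log[B].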

In the case of `CCCCC[C@H](O)/C=C/[C@H]1[C@H](O)CC(=O)[C@@H]1C/C=C\CCCC(=O)O` [DINOPROSTONE], the IC50 [1] is reported as 17.3 nM, the Activity [2] is reported as 65.4% and the EC50 [3] is reported as 90 nM. The Activity [4] was 82% and the EC50 [5] was 133 nM.
